According to ChEMBL document CHEMBL3576819, “Design, synthesis, biological evaluation and molecular docking studies of phenylpropanoid derivatives as potent anti-hepatitis B virus agents” (Eur J Med Chem, 2015):

Assays:
[1] = Cytotoxicity against human HepG2.2.15 cells assessed as cell death after 9 days by MTT assay; type: cell-based, HepG2 2.2.15
Summary of the method: (§1)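 HepG2.2.15 cells (MEM, 10% FBS, 380 µg/ml G418, 37 °C, 5% CO2) seeded at 1×10^5 cells/ml, cultured 24 h, then exposed to various drug concentrations; drug-containing medium renewed every 3 d. OD read at 450 nm after 9 days; percent cell death calculated; CC50 = concentration killing 50% of cells. Means of at least two experiments.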

[2] = system: Hepatitis B virus; experiment: Antiviral activity against Hepatitis B virus infected in human HepG2.2.15 cells assessed as inhibition of HBsAg secretion by ELISA; type: functional, organism-based; conditions: HepG2 2.2.15
Summary of the method: (§2)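 HepG2.2.15 cells (MEM, 10% FBS, 380 µg/ml G418) seeded at 1×10^5 cells/ml, held 24 h at 37 °C, then treated with various drug concentrations; medium with drug renewed every 3 d for up to 9 d. Culture medium sampled on days 3, 6 and 9, stored at -20 °C, and assayed for secreted antigen. Lamivudine as positive control; IC50 = 50% inhibition of secretion; means of at least two experiments.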

[3] = Selectivity index, ratio of CC50 for human HepG2.2.15 cells to IC50 for Hepatitis B virus infected in human HepG2.2.15 cells assessed as inhibition of HBsAg secretion; type: functional
Summary of the method: (§3)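 Selectivity index computed as CC50/IC50, with CC50 from cell death of HepG2.2.15 cells after 9 days of treatment (OD 450 nm) and IC50 from 50% inhibition of HBeAg or HBsAg secretion in the same cells; medium with drug renewed every 3 d.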

[4] = system: Hepatitis B virus; experiment: Antiviral activity against Hepatitis B virus infected in human HepG2.2.15 cells assessed as inhibition of HBeAg secretion by ELISA; type: functional, organism-based; conditions: HepG2 2.2.15; summary of the method: as §2
[5] = Selectivity index, ratio of CC50 for human HepG2.2.15 cells to IC50 for Hepatitis B virus infected in human HepG2.2.15 cells assessed as inhibition of HBeAg secretion; type: functional; summary of the method: as §3
[6] = system: Hepatitis B virus; experiment: Antiviral activity against Hepatitis B virus infected in human HepG2.2.15 cells assessed as inhibition of HBsAg secretion at 300 uM after 3 days by ELISA; type: functional; conditions: HepG2 2.2.15, 72 h; summary of the method: as §2
[7] = system: Hepatitis B virus; experiment: Antiviral activity against Hepatitis B virus infected in human HepG2.2.15 cells assessed as inhibition of HBsAg secretion at 150 uM after 3 days by ELISA; type: functional; conditions: HepG2 2.2.15, 72 h; summary of the method: as §2
[8] = system: Hepatitis B virus; experiment: Antiviral activity against Hepatitis B virus infected in human HepG2.2.15 cells assessed as inhibition of HBsAg secretion at 75 uM after 3 days by ELISA; type: functional; conditions: HepG2 2.2.15, 72 h; summary of the method: as §2
[9] = system: Hepatitis B virus; experiment: Antiviral activity against Hepatitis B virus infected in human HepG2.2.15 cells assessed as inhibition of HBsAg secretion at 37.5 uM after 3 days by ELISA; type: functional; conditions: HepG2 2.2.15, 72 h; summary of the method: as §2
[10] = system: Hepatitis B virus; experiment: Antiviral activity against Hepatitis B virus infected in human HepG2.2.15 cells assessed as inhibition of HBsAg secretion at 300 uM after 6 days by ELISA; type: functional; conditions: HepG2 2.2.15, 144 h; summary of the method: as §2
[11] = system: Hepatitis B virus; experiment: Antiviral activity against Hepatitis B virus infected in human HepG2.2.15 cells assessed as inhibition of HBsAg secretion at 150 uM after 6 days by ELISA; type: functional; conditions: HepG2 2.2.15, 144 h; summary of the method: as §2
[12] = system: Hepatitis B virus; experiment: Antiviral activity against Hepatitis B virus infected in human HepG2.2.15 cells assessed as inhibition of HBsAg secretion at 75 uM after 6 days by ELISA; type: functional; conditions: HepG2 2.2.15, 144 h; summary of the method: as §2
[13] = system: Hepatitis B virus; experiment: Antiviral activity against Hepatitis B virus infected in human HepG2.2.15 cells assessed as inhibition of HBsAg secretion at 37.5 uM after 6 days by ELISA; type: functional; conditions: HepG2 2.2.15, 144 h; summary of the method: as §2
[14] = system: Hepatitis B virus; experiment: Antiviral activity against Hepatitis B virus infected in human HepG2.2.15 cells assessed as inhibition of HBsAg secretion at 300 uM after 9 days by ELISA; type: functional; conditions: HepG2 2.2.15, 216 h; summary of the method: as §2
[15] = system: Hepatitis B virus; experiment: Antiviral activity against Hepatitis B virus infected in human HepG2.2.15 cells assessed as inhibition of HBsAg secretion at 150 uM after 9 days by ELISA; type: functional; conditions: HepG2 2.2.15, 216 h; summary of the method: as §2
[16] = system: Hepatitis B virus; experiment: Antiviral activity against Hepatitis B virus infected in human HepG2.2.15 cells assessed as inhibition of HBsAg secretion at 75 uM after 9 days by ELISA; type: functional; conditions: HepG2 2.2.15, 216 h; summary of the method: as §2
[17] = system: Hepatitis B virus; experiment: Antiviral activity against Hepatitis B virus infected in human HepG2.2.15 cells assessed as inhibition of HBsAg secretion at 37.5 uM after 9 days by ELISA; type: functional; conditions: HepG2 2.2.15, 216 h; summary of the method: as §2
[18] = system: Hepatitis B virus; experiment: Antiviral activity against Hepatitis B virus infected in human HepG2.2.15 cells assessed as cell survival at 300 uM after 9 days (reference value: 100%); type: functional; conditions: HepG2 2.2.15, 216 h; summary of the method: as §1
[19] = system: Hepatitis B virus; experiment: Antiviral activity against Hepatitis B virus infected in human HepG2.2.15 cells assessed as cell survival at 150 uM after 9 days (reference value: 100%); type: functional; conditions: HepG2 2.2.15, 216 h; summary of the method: as §1
[20] = system: Hepatitis B virus; experiment: Antiviral activity against Hepatitis B virus infected in human HepG2.2.15 cells assessed as cell survival at 75 uM after 9 days (reference value: 100%); type: functional; conditions: HepG2 2.2.15, 216 h; summary of the method: as §1
[21] = system: Hepatitis B virus; experiment: Antiviral activity against Hepatitis B virus infected in human HepG2.2.15 cells assessed as cell survival at 37.5 uM after 9 days (reference value: 100%); type: functional; conditions: HepG2 2.2.15, 216 h; summary of the method: as §1
[22] = system: Hepatitis B virus; experiment: Antiviral activity against Hepatitis B virus infected in human HepG2.2.15 cells assessed as inhibition of HBeAg secretion at 300 uM after 3 days by ELISA; type: functional; conditions: HepG2 2.2.15, 72 h; summary of the method: as §2
[23] = system: Hepatitis B virus; experiment: Antiviral activity against Hepatitis B virus infected in human HepG2.2.15 cells assessed as inhibition of HBeAg secretion at 150 uM after 3 days by ELISA; type: functional; conditions: HepG2 2.2.15, 72 h; summary of the method: as §2
[24] = system: Hepatitis B virus; experiment: Antiviral activity against Hepatitis B virus infected in human HepG2.2.15 cells assessed as inhibition of HBeAg secretion at 75 uM after 3 days by ELISA; type: functional; conditions: HepG2 2.2.15, 72 h; summary of the method: as §2
[25] = system: Hepatitis B virus; experiment: Antiviral activity against Hepatitis B virus infected in human HepG2.2.15 cells assessed as inhibition of HBeAg secretion at 37.5 uM after 3 days by ELISA; type: functional; conditions: HepG2 2.2.15, 72 h; summary of the method: as §2
[26] = system: Hepatitis B virus; experiment: Antiviral activity against Hepatitis B virus infected in human HepG2.2.15 cells assessed as inhibition of HBeAg secretion at 300 uM after 6 days by ELISA; type: functional; conditions: HepG2 2.2.15, 144 h; summary of the method: as §2
[27] = system: Hepatitis B virus; experiment: Antiviral activity against Hepatitis B virus infected in human HepG2.2.15 cells assessed as inhibition of HBeAg secretion at 150 uM after 6 days by ELISA; type: functional; conditions: HepG2 2.2.15, 144 h; summary of the method: as §2
[28] = system: Hepatitis B virus; experiment: Antiviral activity against Hepatitis B virus infected in human HepG2.2.15 cells assessed as inhibition of HBeAg secretion at 75 uM after 6 days by ELISA; type: functional; conditions: HepG2 2.2.15, 144 h; summary of the method: as §2
[29] = system: Hepatitis B virus; experiment: Antiviral activity against Hepatitis B virus infected in human HepG2.2.15 cells assessed as inhibition of HBeAg secretion at 37.5 uM after 6 days by ELISA; type: functional; conditions: HepG2 2.2.15, 144 h; summary of the method: as §2
[30] = system: Hepatitis B virus; experiment: Antiviral activity against Hepatitis B virus infected in human HepG2.2.15 cells assessed as inhibition of HBeAg secretion at 300 uM after 9 days by ELISA; type: functional; conditions: HepG2 2.2.15, 216 h; summary of the method: as §2
[31] = system: Hepatitis B virus; experiment: Antiviral activity against Hepatitis B virus infected in human HepG2.2.15 cells assessed as inhibition of HBeAg secretion at 150 uM after 9 days by ELISA; type: functional; conditions: HepG2 2.2.15, 216 h; summary of the method: as §2
[32] = system: Hepatitis B virus; experiment: Antiviral activity against Hepatitis B virus infected in human HepG2.2.15 cells assessed as inhibition of HBeAg secretion at 75 uM after 9 days by ELISA; type: functional; conditions: HepG2 2.2.15, 216 h; summary of the method: as §2
[33] = system: Hepatitis B virus; experiment: Antiviral activity against Hepatitis B virus infected in human HepG2.2.15 cells assessed as inhibition of HBeAg secretion at 37.5 uM after 9 days by ELISA; type: functional; conditions: HepG2 2.2.15, 216 h; summary of the method: as §2

## O=C(/C=C/c1ccc2c(c1)OCO2)O/N=C/c1ccco1
[1]
  CC50 at 216 h: 480 µM
[2]
  IC50: 64.6 µM
[3]
  Ratio CC50/IC50: 7.42
[4]
  IC50: 81.8 µM
[5]
  Ratio CC50/IC50: 5.86
[6]
  inhibition at 300 µM: 57.9%
[7]
  inhibition at 150 µM: 42.9%
[8]
  inhibition at 75 µM: 31.2%
[9]
  inhibition at 37.5 µM: 22.3%
[10]
  inhibition at 300 µM: 79.5%
[11]
  inhibition at 150 µM: 70.4%
[12]
  inhibition at 75 µM: 54.6%
[13]
  inhibition at 37.5 µM: 31.5%
[14]
  inhibition at 300 µM: 85.4%
[15]
  inhibition at 150 µM: 70.5%
[16]
  inhibition at 75 µM: 59.5%
[17]
  inhibition at 37.5 µM: 32.4%
[18]
  viability at 300 µM: 43%
[19]
  viability at 150 µM: 73.8%
[20]
  viability at 75 µM: 85.5%
[21]
  viability at 37.5 µM: 94.4%
[22]
  inhibition at 300 µM: 47.2%
[23]
  inhibition at 150 µM: 35.2%
[24]
  inhibition at 75 µM: 24.8%
[25]
  inhibition at 37.5 µM: 16.9%
[26]
  inhibition at 300 µM: 71%
[27]
  inhibition at 150 µM: 56.5%
[28]
  inhibition at 75 µM: 45.8%
[29]
  inhibition at 37.5 µM: 26%
[30]
  inhibition at 300 µM: 86.7%
[31]
  inhibition at 150 µM: 59.1%
[32]
  inhibition at 75 µM: 47%
[33]
  inhibition at 37.5 µM: 30.3%
